Key:
Glutamate NMDA receptor [1] = assay: Ability to displace strychnine-insensitive [3H]glycine binding to N-methyl-D-aspartate glutamate receptor of rat cortical membranes.
Procedure, shortened: (§1)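 Rat cortical membranes were prepared by a freeze/thaw Triton extraction. Incubation used [³H]glycine with 25 μg membrane fragments on ice for 1 h, ended by rapid filtration through GF/B filters. Nonspecific binding was defined with 100 μM D-serine.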

Glutamate NMDA receptor [2] = assay: Inhibition of [3H]MK-801 binding to a N-methyl-D-aspartate glutamate receptor in glycine-sensitive rat cortical membranes.; assay type: cell membranes, Membrane
Procedure, shortened: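 Well-washed rat cortical membranes were given an added freeze/thaw step. [³H]MK-801 (2.5 nM) binding was run with 1 μM glutamate and 0.2 μM glycine for 2 h at 27 °C, then stopped by filtration. Nonspecific binding was defined with 0.5 μM MK-801. Values are IC50.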

[3] = target: T1, Glutamate receptor ionotropic, NMDA 1 (Rattus norvegicus, UniProt P35439); assay: Inhibition of [3H]-MK-801 binding to a N-methyl-D-aspartic acid(NMDA) receptor in glycine-sensitive rat cortical membranes.; assay type: cell membranes, Membrane
[4] = target: T1, Glutamate receptor ionotropic, NMDA 1; assay: Ability to displace strychnine-insensitive [3H]glycine binding to rat cortical membranes.; procedure, shortened: as §1

Row | Structure (SMILES) | Ki (Glutamate NMDA receptor [1]) | IC50 (Glutamate NMDA receptor [2]) | IC50 [3] | Ki [4]
1 | O=c1[nH]c2ccccc2c(O)c1-c1ccccc1 |  |  | 7290 nM | 
2 | COc1ccc(-c2c(O)nc3cc(Cl)cc(Cl)c3c2O)cc1 | 67 nM | 1230 nM |  | 
3 | Cc1ccc(-c2c(O)nc3cc(Cl)cc(Cl)c3c2O)cc1 |  |  | 550 nM | 300 nM
4 | O=c1[nH]c2cc(Cl)cc(Cl)c2c(O)c1-c1ccc([N+](=O)[O-])cc1 |  |  |  | 860 nM

Second part, the compound after the results:

Row | Ki (Glutamate NMDA receptor [1]) | IC50 (Glutamate NMDA receptor [2]) | IC50 [3] | Ki [4] | Structure (SMILES)
5 | 13 nM | 110 nM |  |  | Oc1ccc(-c2c(O)nc3cc(Cl)cc(Cl)c3c2O)cc1
6 | 57 nM | 220 nM |  |  | Oc1nc2cc(Cl)cc(Cl)c2c(O)c1-c1ccccc1
7 |  |  | 860 nM | 40 nM | O=C(O)c1cc(O)c2c(Cl)cc(Cl)cc2n1
8 |  |  | 210 nM | 18 nM | Nc1ccc(-c2c(O)nc3cc(Cl)cc(Cl)c3c2O)cc1
